Measured values: PMC4085138 (Chemistry and physics of lipids, 2013)
Structures can show the parent of a compound that is named as a salt. Each block holds one molecule with its values, some of them ahead of it.

What was measured:
granuphilin C2A domain [1] = target: T1, granuphilin C2A domain (Homo sapiens, UniProt Q96C24); assay: Intrinsic Trp fluorescence titration of IP6 or IP3 into free C2A domain; format: binding
T1 sequence (Q96C24 352-488): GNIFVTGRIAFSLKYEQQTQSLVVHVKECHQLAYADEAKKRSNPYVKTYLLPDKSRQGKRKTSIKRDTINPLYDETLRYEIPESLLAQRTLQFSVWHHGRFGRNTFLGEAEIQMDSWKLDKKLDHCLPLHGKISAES

granuphilin C2B domain [2] = target: T2, granuphilin C2B domain (Homo sapiens, UniProt Q96C24); assay: Qualitative reversal of protein-to-membrane FRET by IP6; format: binding; conditions: 8 mM IP6, all lipid compositions tested
Method in brief: (§1)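 Emission spectra recorded at 25 °C (excitation 284 nm) of vesicles bearing dansyl-PE acceptor (125 μM total accessible lipid) in KCl/NaCl/MgCl2/HEPES pH 7.4 buffer with 100 μM EDTA or 1 mM CaCl2. […] Each addition followed by 40 s stirred equilibration. Dansyl emission near 510 nm read; spectra dilution-corrected.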

granuphilin C2B domain [3] = target: T2, granuphilin C2B domain; assay: FRET competition binding assay: IP6 titrated into vesicle-bound C2B
Method in brief: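 Human C2B domain (Glu487–Leu671, E. coli-expressed, freed from GST by thrombin) at 1 μM, premixed with liposomes (125 μM total accessible lipid) in 140 mM KCl, […], 0.5 mM MgCl2, 25 mM HEPES pH 7.4 with 100 μM EDTA, 25 °C. IP6 titrated; acceptor emission at 520 nm (excitation 284 nm, 10-s average), dilution-corrected, lipid-only blank subtracted.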

granuphilin C2A domain [4] = target: T1, granuphilin C2A domain; assay: FRET competition binding assay: IP6 titrated into vesicle-bound C2A; conditions: 125 μM accessible lipid, 1 μM C2A
granuphilin C2A domain [5] = target: T1, granuphilin C2A domain; assay: Qualitative reversal of protein-to-membrane FRET by IP6; format: binding; conditions: 8 mM IP6, all lipid compositions tested
Method in brief: as §1

granuphilin C2A domain [6] = target: T1, granuphilin C2A domain; assay: Membrane dissociation kinetics on rapid addition of high IP6; format: binding; conditions: 8 mM IP6 rapidly added; biexponential
[7] = Stopped-flow FRET association and dissociation kinetics; format: binding; conditions: 0.3 μM protein, 75 μM total accessible lipid
Method in brief: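 Stopped-flow measurements at 25 °C in assay buffer with 100 μM EDTA; excitation 284 nm, dansyl emission through a 475-nm longpass filter, first 1 ms discarded. For association, 0.3 μM domain was mixed with liposomes (75 μM total accessible lipid, after mixing), and a single-exponential fit gave kobs. For dissociation, pre-bound complexes were mixed with equal volume of 4-fold excess unlabeled vesicles, and an exponential decay fit gave koff. kon was derived from kobs and koff; ≥3 replicates.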

[8] = Qualitative protein-to-membrane FRET; format: binding; conditions: 1 μM domain, 125 μM total accessible lipid
Method in brief: as §1

[9] = Stopped-flow FRET association and dissociation kinetics; format: binding; conditions: 0.3 μM protein, 75 μM total accessible lipid; remark: listed apart in the source
Method in brief: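 Association run by stopped-flow at 25 °C in assay buffer with 100 μM EDTA: 0.3 μM domain rapidly mixed with liposomes (75 μM total accessible lipid, after mixing). Excitation 284 nm, dansyl emission through a 475-nm longpass filter, data within 1 ms dead time discarded. Single-exponential fit gives kobs; traces averaged over 9–12 mixing events, ≥3 replicates.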

[10] = Qualitative protein-to-membrane FRET; format: binding; conditions: 1 μM domain, 125 μM total accessible lipid; remark: listed apart in the source
Method in brief: as §1

[11] = Qualitative protein-to-membrane FRET; format: binding; conditions: 1 μM domain, 125 μM total accessible lipid; remark: listed apart in the source
Method in brief: as §1

[12] = Qualitative protein-to-membrane FRET; format: binding; conditions: PS and PI replaced with PG; 1 μM domain
Method in brief: as §1

Ki (granuphilin C2A domain [1]): 80 ± 30 µM
fold less tight binding of IP3 than IP6 to C2A (granuphilin C2A domain [1]): ~ 40 fold
Molecule: O=P(O)(O)O[C@@H]1[C@H](O)[C@H](O)[C@@H](OP(=O)(O)O)[C@H](OP(=O)(O)O)[C@H]1O [IP3, D-myo-inositol-1,4,5-triphosphate tripotassium salt]

Molecule: O=P(O)(O)O[C@H]1[C@H](OP(=O)(O)O)[C@@H](OP(=O)(O)O)[C@H](OP(=O)(O)O)[C@@H](OP(=O)(O)O)[C@H]1OP(=O)(O)O [IP6, D-myo-inositol 1,2,3,4,5,6,-hexakisphosphate dodecasodium salt]
reversal of protein-to-membrane FRET (dansyl emission at 512 nm) (granuphilin C2B domain [2]): completely reversed
IC50 (granuphilin C2B domain [3]): 21 ± 3 µM
Ki (granuphilin C2B domain [3]): 1.9 ± 0.5 µM
IC50 (granuphilin C2A domain [4]; PC/PG/dPE vesicles): 11 ± 1 µM
IC50 (granuphilin C2A domain [4]; PC/PI/dPE vesicles): 5 ± 1 µM
IC50 (granuphilin C2A domain [4]; PC/PS/dPE vesicles): 10 ± 1 µM
IC50 (granuphilin C2A domain [4]; PM(+)PIP2 vesicles, 100 μM EDTA): 1600 ± 200 µM
IC50 (granuphilin C2A domain [4]; PM(+)PIP3 vesicles): 1100 ± 100 µM
IC50 (granuphilin C2A domain [4]; PM(−)PIPx vesicles): 37 ± 6 µM
reversal of protein-to-membrane FRET (dansyl emission at 512 nm) (granuphilin C2A domain [5]): completely reversed
fold faster dissociation kinetics than by approach to equilibrium method (granuphilin C2A domain [6]): ~ 100 fold
Ki (granuphilin C2A domain [1]): 1.8 ± 0.1 µM

B1: C2A: human granuphilin C2A domain (Gly352 – Ser488) with C-terminal His6 tag, expressed in E. coli (protein, UniProt Q96C24 352-488, looked up, fragment)
chain: GNIFVTGRIAFSLKYEQQTQSLVVHVKECHQLAYADEAKKRSNPYVKTYLLPDKSRQGKRKTSIKRDTINPLYDETLRYEIPESLLAQRTLQFSVWHHGRFGRNTFLGEAEIQMDSWKLDKKLDHCLPLHGKISAES
modifications: C2A domain C-terminal His6 tag
kobs for association [7]: 150 ± 20 s⁻¹
protein-to-membrane FRET (dPE emission) on protein addition [8]: increase in dPE emission
kobs for association [9]: 190 ± 30 s⁻¹
protein-to-membrane FRET (dPE emission) on protein addition [10]: increase in dPE emission
protein-to-membrane FRET (dPE emission) on protein addition [11]: FRET was observed
protein-to-membrane FRET (dPE emission) on protein addition [12]: Binding was restored
